Measured values from ChEMBL document CHEMBL1275443, “Functional diversity among metallo-beta-lactamases: characterization of the CAR-1 enzyme of Erwinia carotovora” (2008).

What was measured:
[1] = test system: Bradyrhizobium japonicum; assay: Ratio of Kcat to Km for Bradyrhizobium japonicum beta-Lactamase BJP-1
[2] = test system: Pectobacterium atrosepticum; assay: Ratio of Kcat to Km for Erwinia carotovora subsp. atroseptica DSM 30184 beta-Lactamase CAR-1
Outline: (§1)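 Recombinant CAR-1, expressed in E. coli BL21(DE3)/pET9-CAR-1 and purified by DEAE-Sepharose then Mono Q chromatography in Zn-containing buffers. Enzyme was diluted in HZN buffer (50 mM HEPES-NaOH pH 7.5, 50 µM ZnSO4) with 20 µg/ml BSA and used at 1.9–3,800 nM.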

[3] = test system: Pectobacterium atrosepticum; assay: Activity of Erwinia carotovora subsp. atroseptica DSM 30184 beta-lactamase CAR-1; outline: as §1

SMILES	kcat/Km [1]	kcat/Km [2]	Km [3] [µM]	kcat [3] [s⁻¹]
CO/N=C(\C(=O)N[C@@H]1C(=O)N2C(C(=O)[O-])=C(C[N+]3(C)CCCC3)CS[C@H]12)c1csc(N)n1	2 ×10² /M/s	–	–	–
CO/N=C(\C(=O)N[C@@H]1C(=O)N2C(C(=O)O)=C(CSc3nc(=O)c(O)nn3C)CS[C@H]12)c1csc(N)n1	9.6 ×10⁴ /M/s	9.9 ×10⁴ /M/s	130	13
C[C@@H](O)[C@H]1C(=O)N2C(C(=O)O)=C(SCCNC=N)C[C@H]12	6 ×10⁴ /M/s	–	–	–
CO/N=C(\C(=O)N[C@@H]1C(=O)N2C(C(=O)O)=C(COC(N)=O)CS[C@H]12)c1ccco1	5 ×10⁵ /M/s	3.6 ×10⁶ /M/s	110	400
CCN1CCN(C(=O)N[C@@H](C(=O)N[C@@H]2C(=O)N3[C@@H]2SC(C)(C)[C@@H]3C(=O)O)c2ccccc2)C(=O)C1=O	6.7 ×10⁴ /M/s	2.6 ×10⁴ /M/s	340	9
C[C@@H](O)[C@H]1C(=O)N2C(C(=O)O)=C([C@H]3CCCO3)S[C@H]12	6.8 ×10³ /M/s	4.4 ×10⁴ /M/s	120	5
CC1(C)S[C@@H]2[C@H](NC(=O)Cc3ccccc3)C(=O)N2[C@H]1C(=O)O	1.3 ×10⁵ /M/s	9.2 ×10³ /M/s	200	2
CC1(C)S[C@@H]2[C@H](NC(=O)[C@H](C(=O)O)c3ccsc3)C(=O)N2[C@H]1C(=O)O	–	1.3 ×10⁴ /M/s	640	9
CC1(C)S[C@@H]2[C@H](NC(=O)[C@H](N)c3ccccc3)C(=O)N2[C@H]1C(=O)O	1.9 ×10⁴ /M/s	3.2 ×10³ /M/s	1600	5
CC(C)(O/N=C(\C(=O)N[C@@H]1C(=O)N2C(C(=O)[O-])=C(C[n+]3ccccc3)CS[C@H]12)c1csc(N)n1)C(=O)O	–	2.9 ×10⁵ /M/s	> 561	> 160
CO/N=C(\C(=O)N[C@@H]1C(=O)N2C(C(=O)O)=C(COC(C)=O)CS[C@H]12)c1csc(N)n1	1.4 ×10⁵ /M/s	1.5 ×10⁶ /M/s	160	250
CC(=O)OCC1=C(C(=O)O)N2C(=O)[C@@H](NC(=O)Cc3cccs3)[C@H]2SC1	–	1.2 ×10⁶ /M/s	200	240
CO[C@@]1(NC(=O)Cc2cccs2)C(=O)N2C(C(=O)O)=C(COC(N)=O)CS[C@@H]21	7.1 ×10⁴ /M/s	4.7 ×10³ /M/s	> 1570	> 7
